Results taken from ChEMBL document CHEMBL1629640, “Antimicrobial activities of jadomycin B and structurally related analogues” (2009).
Converted amounts (≈) assume the structure as drawn.

What was measured:
Staphylococcus aureus [1] = assay: Antimicrobial activity against Staphylococcus aureus ATCC 55804 by broth microdilution method
[2] = system: Staphylococcus epidermidis; assay: Antimicrobial activity against Staphylococcus epidermidis C960 by broth microdilution method; type: functional
How it was run: (§1)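 Preliminary screen by broth microdilution. Jadomycins dissolved in 100% DMSO and diluted to a 2.56 mg ml−1 working stock in 5% DMSO. First well held 0.5% DMSO final, followed by twofold serial dilutions in broth. A DMSO-only control was included. Strains were grown in Mueller-Hinton broth to mid-log, diluted 100-fold, incubated 4 h, then diluted 10−6. Plates were incubated overnight and growth was read visually. MIC defined as growth ≤ half of control. Three replicates.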

Staphylococcus aureus [3] = assay: Antimicrobial activity against Staphylococcus aureus 305 by CLSI method; type: functional
How it was run: (§2)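 MIC by CLSI broth microdilution in cation-adjusted Mueller-Hinton broth at 5 × 10^5 CFU ml−1 final (5 × 10^4 CFU/well).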

Pseudomonas aeruginosa [4] = assay: Antimicrobial activity against Pseudomonas aeruginosa H187 by broth microdilution method; type: functional
How it was run: as §1

Enterococcus faecalis = assay: Antimicrobial activity against Enterococcus faecalis C625 by broth microdilution method; type: functional
How it was run: as §1

Pseudomonas aeruginosa [5] = assay: Antimicrobial activity against Pseudomonas aeruginosa H188 by broth microdilution method; type: functional
How it was run: as §1

Staphylococcus aureus [6] = assay: Antimicrobial activity against Staphylococcus aureus C622 by broth microdilution method; type: functional
How it was run: (§3)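 Preliminary MIC screen by twofold serial broth microdilution in Mueller-Hinton broth, 0.5% DMSO final, with a DMSO-only control. Overnight mid-log cultures were diluted 100-fold, grown 4 h, then diluted 10−6 and added to wells. Plates were incubated overnight and growth read visually. Inhibition was defined as growth ≤ half of control. Three replicates per strain.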

[7] = system: Staphylococcus epidermidis; assay: Antimicrobial activity against Staphylococcus epidermidis isolate C621 by broth microdilution method; type: functional
How it was run: as §1

[8] = system: Staphylococcus epidermidis; assay: Antimicrobial activity against Staphylococcus epidermidis C960 by CLSI method; type: functional
Bacillus subtilis = assay: Antimicrobial activity against Bacillus subtilis C971 by broth microdilution method; type: functional
How it was run: as §1

Staphylococcus aureus [9] = assay: Antimicrobial activity against methicillin-resistant Staphylococcus aureus C623 by broth microdilution method; type: functional
How it was run: as §3

Staphylococcus aureus [10] = assay: Antimicrobial activity against Staphylococcus aureus 305 by broth microdilution method; type: functional
How it was run: as §3

Staphylococcus aureus [11] = assay: Antimicrobial activity against methicillin-resistant Staphylococcus aureus C623 by CLSI method; type: functional
How it was run: as §2

Staphylococcus aureus [12] = assay: Antimicrobial activity against Staphylococcus aureus Becker CP8 by broth microdilution method; type: functional
How it was run: as §3

Compound | MIC (Staphylococcus aureus [1]) | MIC [2] | MIC (Staphylococcus aureus [3]) | MIC (Pseudomonas aeruginosa [4]) | MIC (Enterococcus faecalis) | MIC (Pseudomonas aeruginosa [5]) | MIC (Staphylococcus aureus [6]) | MIC [7] | MIC [8] | MIC (Bacillus subtilis) | MIC (Staphylococcus aureus [9]) | MIC (Staphylococcus aureus [10]) | MIC (Staphylococcus aureus [11]) | MIC (Staphylococcus aureus [12])
Cc1cc(O)c2c(c1)[C@@H]1OC(=O)[C@@H](CO)N1C1=C2C(=O)c2cccc(O[C@H]3C[C@@H](O)[C@@H](O)[C@H](C)O3)c2C1=O [JADOMYCIN DS] | 16 µg/mL (≈ 30.6 µM) | 1 µg/mL (≈ 1.91 µM) | 32 µg/mL (≈ 61.1 µM) | > 128 µg/mL | > 128 µg/mL | > 128 µg/mL | 8 µg/mL (≈ 15.3 µM) | 4 µg/mL (≈ 7.64 µM) | 2 µg/mL (≈ 3.82 µM) | 16 µg/mL (≈ 30.6 µM) | 8 µg/mL (≈ 15.3 µM) | 4 µg/mL (≈ 7.64 µM) | 16 µg/mL (≈ 30.6 µM) | 8 µg/mL (≈ 15.3 µM)
Cc1cc(O)c2c(c1)[C@@H]1OC(=O)[C@H]([C@H](C)O)N1C1=C2C(=O)c2cccc(O[C@H]3C[C@@H](O)[C@@H](O)[C@H](C)O3)c2C1=O [JADOMYCIN T] | 16 µg/mL (≈ 29.8 µM) | < 1 µg/mL | 64 µg/mL (≈ 119 µM) | > 128 µg/mL | > 128 µg/mL | > 128 µg/mL | 8 µg/mL (≈ 14.9 µM) | 2 µg/mL (≈ 3.72 µM) | 1 µg/mL (≈ 1.86 µM) | 8 µg/mL (≈ 14.9 µM) | 8 µg/mL (≈ 14.9 µM) | 4 µg/mL (≈ 7.44 µM) | 32 µg/mL (≈ 59.5 µM) | 4 µg/mL (≈ 7.44 µM)
Cc1cc(O)c2c(c1)[C@@H]1NC(=O)C[C@@H](C(=O)O)N1C1=C2C(=O)c2cccc(O[C@H]3C[C@@H](O)[C@@H](O)[C@H](C)O3)c2C1=O [JADOMYCIN N] | 32 µg/mL (≈ 58.1 µM) | < 1 µg/mL | > 128 µg/mL | > 128 µg/mL | > 128 µg/mL | > 128 µg/mL | 32 µg/mL (≈ 58.1 µM) | 8 µg/mL (≈ 14.5 µM) | 16 µg/mL (≈ 29.1 µM) | 32 µg/mL (≈ 58.1 µM) | 16 µg/mL (≈ 29.1 µM) | 8 µg/mL (≈ 14.5 µM) | 128 µg/mL (≈ 233 µM) | 16 µg/mL (≈ 29.1 µM)
Cc1cc(O)c2c(c1)[C@@H]1OC(=O)[C@H](CC(C)C)N1C1=C2C(=O)c2cccc(O[C@H]3C[C@@H](O)[C@@H](O)[C@H](C)O3)c2C1=O [JADOMYCIN L] | 16 µg/mL (≈ 29.1 µM) | < 1 µg/mL | 8 µg/mL (≈ 14.6 µM) | > 128 µg/mL | > 128 µg/mL | > 128 µg/mL | < 1 µg/mL | 4 µg/mL (≈ 7.28 µM) | 0.5 µg/mL (≈ 0.91 µM) | 16 µg/mL (≈ 29.1 µM) | < 1 µg/mL | 8 µg/mL (≈ 14.6 µM) | 8 µg/mL (≈ 14.6 µM) | 8 µg/mL (≈ 14.6 µM)
CSCC[C@@H]1C(=O)O[C@H]2c3cc(C)cc(O)c3C3=C(C(=O)c4c(O[C@H]5C[C@@H](O)[C@@H](O)[C@H](C)O5)cccc4C3=O)N12 [JADOMYCIN DM] | 64 µg/mL (≈ 113 µM) | < 1 µg/mL | 32 µg/mL (≈ 56.4 µM) | > 128 µg/mL | > 128 µg/mL | > 128 µg/mL | 2 µg/mL (≈ 3.52 µM) | 2 µg/mL (≈ 3.52 µM) | 2 µg/mL (≈ 3.52 µM) | 16 µg/mL (≈ 28.2 µM) | 4 µg/mL (≈ 7.05 µM) | 32 µg/mL (≈ 56.4 µM) | 16 µg/mL (≈ 28.2 µM) | 16 µg/mL (≈ 28.2 µM)
Cc1cc(O)c2c(c1)[C@@H]1OC(=O)CN1C1=C2C(=O)c2cccc(O[C@H]3C[C@@H](O)[C@@H](O)[C@H](C)O3)c2C1=O [JADOMYCIN G] | 64 µg/mL (≈ 130 µM) | 2 µg/mL (≈ 4.05 µM) | > 128 µg/mL | > 128 µg/mL | > 128 µg/mL | > 128 µg/mL | 64 µg/mL (≈ 130 µM) | 8 µg/mL (≈ 16.2 µM) | 32 µg/mL (≈ 64.8 µM) | 64 µg/mL (≈ 130 µM) | 32 µg/mL (≈ 64.8 µM) | 64 µg/mL (≈ 130 µM) | > 128 µg/mL | 32 µg/mL (≈ 64.8 µM)
Cc1cc(O)c2c(c1)[C@@H]1OC(=O)[C@H](Cc3ccc(O)cc3)N1C1=C2C(=O)c2cccc(O[C@H]3C[C@@H](O)[C@@H](O)[C@H](C)O3)c2C1=O [JADOMYCIN Y] | 16 µg/mL (≈ 26.7 µM) | < 1 µg/mL | – | > 128 µg/mL | > 128 µg/mL | > 128 µg/mL | 8 µg/mL (≈ 13.3 µM) | 2 µg/mL (≈ 3.34 µM) | – | 8 µg/mL (≈ 13.3 µM) | 8 µg/mL (≈ 13.3 µM) | 4 µg/mL (≈ 6.67 µM) | – | 4 µg/mL (≈ 6.67 µM)
Cc1cc(O)c2c(c1)[C@@H]1OC(=O)[C@H](CO)N1C1=C2C(=O)c2cccc(O[C@H]3C[C@@H](O)[C@@H](O)[C@H](C)O3)c2C1=O [JADOMYCIN S] | 32 µg/mL (≈ 61.1 µM) | 1 µg/mL (≈ 1.91 µM) | 32 µg/mL (≈ 61.1 µM) | > 128 µg/mL | > 128 µg/mL | > 128 µg/mL | – | 4 µg/mL (≈ 7.64 µM) | 0.5 µg/mL (≈ 0.955 µM) | 16 µg/mL (≈ 30.6 µM) | – | 8 µg/mL (≈ 15.3 µM) | 32 µg/mL (≈ 61.1 µM) | 8 µg/mL (≈ 15.3 µM)
CC[C@H]1OC(=O)[C@H](C)[C@@H](O[C@H]2C[C@@](C)(OC)[C@@H](O)[C@H](C)O2)[C@H](C)[C@@H](O[C@@H]2O[C@H](C)C[C@H](N(C)C)[C@H]2O)[C@](C)(O)C[C@@H](C)C(=O)[C@H](C)[C@@H](O)[C@]1(C)O [ERYTHROMYCIN] | < 0.25 µg/mL | < 0.125 µg/mL | – | > 2 µg/mL | 1 µg/mL (≈ 1.36 µM) | > 2 µg/mL | < 1 µg/mL | < 0.125 µg/mL | – | < 0.125 µg/mL | > 128 µg/mL | < 0.25 µg/mL | – | < 0.25 µg/mL
Cc1cc(O)c2c(c1)[C@@H]1OC(=O)[C@H](Cc3ccccc3)N1C1=C2C(=O)c2cccc(O[C@H]3C[C@@H](O)[C@@H](O)[C@H](C)O3)c2C1=O [JADOMYCIN F] | 16 µg/mL (≈ 27.4 µM) | < 1 µg/mL | 4 µg/mL (≈ 6.85 µM) | > 128 µg/mL | > 128 µg/mL | > 128 µg/mL | 1 µg/mL (≈ 1.71 µM) | 2 µg/mL (≈ 3.43 µM) | 0.5 µg/mL (≈ 0.857 µM) | 16 µg/mL (≈ 27.4 µM) | 1 µg/mL (≈ 1.71 µM) | 4 µg/mL (≈ 6.85 µM) | 8 µg/mL (≈ 13.7 µM) | 8 µg/mL (≈ 13.7 µM)
CC[C@H](C)[C@H]1C(=O)O[C@H]2c3cc(C)cc(O)c3C3=C(C(=O)c4c(O[C@H]5C[C@@H](O)[C@@H](O)[C@H](C)O5)cccc4C3=O)N12 [JADOMYCIN B] | 4 µg/mL (≈ 7.28 µM) | < 1 µg/mL | 4 µg/mL (≈ 7.28 µM) | > 128 µg/mL | 32 µg/mL (≈ 58.2 µM) | > 128 µg/mL | 2 µg/mL (≈ 3.64 µM) | < 1 µg/mL | 0.5 µg/mL (≈ 0.91 µM) | 4 µg/mL (≈ 7.28 µM) | < 1 µg/mL | < 1 µg/mL | 8 µg/mL (≈ 14.6 µM) | 2 µg/mL (≈ 3.64 µM)
Cc1cc(O)c2c(c1)[C@@H]1OC(=O)[C@@H]([C@H](C)O)N1C1=C2C(=O)c2cccc(O[C@H]3C[C@@H](O)[C@@H](O)[C@H](C)O3)c2C1=O [JADOMYCIN DT] | 64 µg/mL (≈ 119 µM) | 2 µg/mL (≈ 3.72 µM) | 32 µg/mL (≈ 59.5 µM) | > 128 µg/mL | > 128 µg/mL | > 128 µg/mL | 16 µg/mL (≈ 29.8 µM) | 8 µg/mL (≈ 14.9 µM) | 4 µg/mL (≈ 7.44 µM) | 64 µg/mL (≈ 119 µM) | 16 µg/mL (≈ 29.8 µM) | 32 µg/mL (≈ 59.5 µM) | 32 µg/mL (≈ 59.5 µM) | 32 µg/mL (≈ 59.5 µM)
